Results as given in ChEMBL document CHEMBL1158679, “Synthetic analogues of irlbacholine: a novel antifungal plant metabolite isolated from Irlbachia alata” (1999).
≈ marks a conversion by molar mass, not a printed value.

Assays:
Type in all cases: functional
Cryptococcus neoformans [1] = assay: Antifungal activity against Cryptococcus neoformans ATCC 36556 by standard microdilution method
Outline: (§1)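 Minimum inhibitory concentration measured by standard broth microdilution in 96-well microplates against the named yeast strain.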

Cryptococcus neoformans [2] = assay: Antifungal activity against Cryptococcus neoformans 96-69 by standard microdilution method
Candida albicans [3] = assay: Antifungal activity against Candida albicans 572-27 by standard microdilution method; outline: as §1
Candida albicans [4] = assay: Antifungal activity against Candida albicans ATCC 10259 by standard microdilution method; outline: as §1
Aspergillus fumigatus = assay: Antifungal activity against Aspergillus fumigatus ATCC 13073 by standard microdilution method
Outline: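 MIC read from a 96-well microplate broth microdilution run by the standard method, with Sabouraud dextrose broth as the medium for A. fumigatus ATCC 13073.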

Candida albicans [5] = assay: Antifungal activity against Candida albicans B311 by standard microdilution method; outline: as §1

Row | Structure (SMILES) | MIC (Cryptococcus neoformans [1]) | MIC (Cryptococcus neoformans [2]) | MIC (Candida albicans [3]) | MIC (Candida albicans [4]) | MIC (Aspergillus fumigatus) | MIC (Candida albicans [5])
1 | C[N+](C)(C)CCOP(=O)([O-])OCCCCCCCCCCCCCCCCCCOP(=O)([O-])OCC[N+](C)(C)C | 500 µg/mL (≈ 811 µM) | > 500 µg/mL | > 500 µg/mL | > 500 µg/mL | – | –
2 | C[N+](C)(C)CCOP(=O)([O-])OCCCCCCCCCCCCCCCCOP(=O)([O-])OCC[N+](C)(C)C | 125 µg/mL (≈ 212 µM) | 125 µg/mL (≈ 212 µM) | 125 µg/mL (≈ 212 µM) | 125 µg/mL (≈ 212 µM) | 25 µg/mL (≈ 42.5 µM) | 250 µg/mL (≈ 425 µM)
3 | O=P(OCCCCCCCCCCCCCCCCOP(=O)(Oc1ccccc1)Oc1ccccc1)(Oc1ccccc1)Oc1ccccc1 | 62.5 µg/mL (≈ 86.5 µM) | 125 µg/mL (≈ 173 µM) | 250 µg/mL (≈ 346 µM) | 125 µg/mL (≈ 173 µM) | > 500 µg/mL | 250 µg/mL (≈ 346 µM)
4 | C[N+](C)(C)CCOP(=O)([O-])OCCCCCCCCCCCCCCCCCCCCCCOP(=O)([O-])OCC[N+](C)(C)C.Cl | 0.04 µg/mL | 0.5 µg/mL | 0.5 µg/mL | 1.25 µg/mL | 0.08 µg/mL | 0.5 µg/mL
5 | CCCCCCCCCCCCCCCCOP(=O)(O)O [HEXADECYL DIHYDROGEN PHOSPHATE] | 62.5 µg/mL | 62.5 µg/mL | 125 µg/mL | 250 µg/mL | > 500 µg/mL | 250 µg/mL
6 | C[N+](C)(C)CCOP(=O)([O-])OCCCCCCCCCCCCCCCCCCCCOP(=O)([O-])OCC[N+](C)(C)C | 15.6 µg/mL (≈ 24.2 µM) | 15.6 µg/mL (≈ 24.2 µM) | > 500 µg/mL | > 500 µg/mL | – | –
7 | CCCCCCCCCCCCCCCCOP(=O)(O)OCC[N+](C)(C)C.[Cl-] | 0.5 µg/mL | 0.5 µg/mL | 1 µg/mL | 0.5 µg/mL | – | 1 µg/mL
8 | C[N+](C)(C)CCOP(=O)([O-])OCCCCCCCCCCCCCCOP(=O)([O-])OCC[N+](C)(C)C | 250 µg/mL (≈ 446 µM) | 250 µg/mL (≈ 446 µM) | 250 µg/mL (≈ 446 µM) | 250 µg/mL (≈ 446 µM) | – | 250 µg/mL (≈ 446 µM)
9 | CCCCCCCCCCCCCCCCO [CETYL ALCOHOL] | 62.5 µg/mL (≈ 258 µM) | 125 µg/mL (≈ 516 µM) | 250 µg/mL (≈ 1030 µM) | 125 µg/mL (≈ 516 µM) | > 500 µg/mL | 250 µg/mL (≈ 1030 µM)
10 | O=P(OCCCCCCCCCCCCCCCCCCCCCCOP(=O)(Oc1ccccc1)Oc1ccccc1)(Oc1ccccc1)Oc1ccccc1 | 125 µg/mL (≈ 155 µM) | 125 µg/mL (≈ 155 µM) | 250 µg/mL (≈ 310 µM) | 125 µg/mL (≈ 155 µM) | > 500 µg/mL | 250 µg/mL (≈ 310 µM)
11 | O=P(O)(OCCBr)OCCCCCCCCCCCCCCCCCCCCCCOP(=O)(O)OCCBr | 500 µg/mL (≈ 698 µM) | 500 µg/mL (≈ 698 µM) | > 500 µg/mL | > 500 µg/mL | – | –
12 | O=P(O)(OCCBr)OCCCCCCCCCCCCCCCCOP(=O)(O)OCCBr | 62.5 µg/mL (≈ 98.8 µM) | 125 µg/mL (≈ 198 µM) | 125 µg/mL (≈ 198 µM) | 62.5 µg/mL (≈ 98.8 µM) | – | 125 µg/mL (≈ 198 µM)
13 | O=P(O)(O)OCCCCCCCCCCCCCCCCCCCCCCOP(=O)(O)O | 62.5 µg/mL (≈ 124 µM) | 125 µg/mL (≈ 249 µM) | 250 µg/mL (≈ 497 µM) | 250 µg/mL (≈ 497 µM) | > 500 µg/mL | 250 µg/mL (≈ 497 µM)
14 | C[N+](C)(C)CCOP(=O)([O-])OCCCCCCCCCCCCCCCCCCCCCCOP(=O)([O-])OCC[N+](C)(C)C | 0.04 µg/mL (≈ 0.0594 µM) | 0.5 µg/mL (≈ 0.743 µM) | 1 µg/mL (≈ 1.49 µM) | 1.25 µg/mL (≈ 1.86 µM) | 0.08 µg/mL (≈ 0.119 µM) | 1 µg/mL (≈ 1.49 µM)
15 | C[N+](C)(C)CCOP(=O)(O)OCCCCCCCCCCCCCCCCCl.[Cl-] | 0.5 µg/mL | 0.5 µg/mL | 1 µg/mL | 0.5 µg/mL | 3.1 µg/mL | 1 µg/mL
16 | C[N+](C)(C)CCOP(=O)(O)OCCCCCCCCCCCCCCCl.[Cl-] | 1 µg/mL | 0.5 µg/mL | 3.9 µg/mL | 7.8 µg/mL | – | 7.8 µg/mL
17 | O=P(O)(O)OCCCCCCCCCCCCCCCCOP(=O)(O)O | 62.5 µg/mL (≈ 149 µM) | 125 µg/mL (≈ 299 µM) | 250 µg/mL (≈ 598 µM) | 125 µg/mL (≈ 299 µM) | > 500 µg/mL | 250 µg/mL (≈ 598 µM)
18 | C[N+](C)(C)CCOP(=O)([O-])OCCCCCCCCCCCCOP(=O)([O-])OCC[N+](C)(C)C | 250 µg/mL (≈ 469 µM) | 250 µg/mL (≈ 469 µM) | 500 µg/mL (≈ 939 µM) | 500 µg/mL (≈ 939 µM) | – | 500 µg/mL (≈ 939 µM)
19 | OCCCCCCCCCCCCCCCCCCCCCCO | > 500 µg/mL | > 500 µg/mL | > 500 µg/mL | > 500 µg/mL | > 500 µg/mL | > 500 µg/mL
20 | OCCCCCCCCCCCCCCCCO | 62.5 µg/mL (≈ 242 µM) | 62.5 µg/mL (≈ 242 µM) | 250 µg/mL (≈ 967 µM) | 125 µg/mL (≈ 484 µM) | > 500 µg/mL | 250 µg/mL (≈ 967 µM)
21 | C[N+](C)(C)CCOP(=O)([O-])OCCCCCCCCCCCCCCCCCCCCCCCCOP(=O)([O-])OCC[N+](C)(C)C | 3.9 µg/mL (≈ 5.56 µM) | 7.8 µg/mL (≈ 11.1 µM) | 62.5 µg/mL (≈ 89.2 µM) | 31.2 µg/mL (≈ 44.5 µM) | – | 62.5 µg/mL (≈ 89.2 µM)
22 | CCCCCCCCCCCCCCCCCCCCCCOP(=O)(O)OCC[N+](C)(C)C.[Cl-] | 250 µg/mL | 500 µg/mL | 500 µg/mL | 500 µg/mL | – | 500 µg/mL
